Most compounds without a hit are left out; they make up all but 2.5% or so of the library.
SR-BI DiI-HDL act: enhances SR-BI lipid uptake from DiI-HDL. CHO ldlA[mSR-BI] cells, DiI-HDL uptake fluorescence, 3 h; 100 = double the neutral-control signal. activation, % at 12.5 µM. 320,000 compounds, 0.096% hits. AID 504775;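 active means mean replicate activation of at least 60% and every replicate at or above 60%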;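 further: 0% = median plate neutral-control signal and 100% = twice that signal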
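Test system: SR-BI-overexpressing, LDLR-lacking CHO cells; Medium: Ham's F12 with 0.5% BSA, HEPES 25 mM, pH 7.4; Schedule: 3 h, 37 °C; Technique: bottom-read fluorescence, 550/595 nm.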
SR-BI DiI inh: mouse SR-BI HDL lipid transfer inhibition; Q61009; ldlA[mSR-BI] CHO cells, DiI-HDL uptake fluorescence, 3 h; inhibition, % at 12.5 µM; 320,000 compounds, 0.96% hits;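 active means mean replicate inhibition of at least 70% and a set share of replicates each scoring 70 or more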;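 further: 0% = median of neutral control wells and 100% = median of positive control wells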
Target sequence (Q61009 whole entry, looked up): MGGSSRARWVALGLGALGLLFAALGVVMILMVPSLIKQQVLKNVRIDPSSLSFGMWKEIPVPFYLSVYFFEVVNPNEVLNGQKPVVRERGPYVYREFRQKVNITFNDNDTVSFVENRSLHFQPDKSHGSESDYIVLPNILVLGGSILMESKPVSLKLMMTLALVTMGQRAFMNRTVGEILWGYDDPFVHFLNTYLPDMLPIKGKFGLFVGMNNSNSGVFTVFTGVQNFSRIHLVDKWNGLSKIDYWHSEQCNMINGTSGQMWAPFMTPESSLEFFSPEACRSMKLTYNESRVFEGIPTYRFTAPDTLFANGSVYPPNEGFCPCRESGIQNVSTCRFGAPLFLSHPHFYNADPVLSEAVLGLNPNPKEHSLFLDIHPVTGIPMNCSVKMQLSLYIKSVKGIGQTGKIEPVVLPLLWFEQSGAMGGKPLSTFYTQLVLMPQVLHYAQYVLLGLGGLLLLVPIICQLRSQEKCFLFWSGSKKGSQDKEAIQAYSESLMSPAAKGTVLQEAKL
Vif inh: HIV Vif inhibition; HEK293T cells, Vif self-association by quenched fluorescence, imaging, 24 h; inhibition, % at 7.49 µM; 340,000 compounds, 0.35% hits; AID 602346; in the data active means inhibition above about 50%, passing the limit was not always enough
SMARCA2 activ: increases SMARCA2 function in MMTV reporter cells; activation, % at 9.1 µM; 370,000 compounds, 1% hits; AID 652017; MG213 cells, MMTV-luciferase reporter, dexamethasone, overnight; in the data active means activation above about 7.8%;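 further: 0% = vehicle wells and 100% = reference activator wells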
TAG inh: triacylglycerol accumulation inhibition. AID 651582. 230,000 compounds, 0.66% hits. inhibition, % at 12.5 µM. H9c2 cells, Nile Red lipid (TAG) fluorescence; cells loaded with 200 µM oleic acid;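 active means pattern-corrected inhibition of lipid staining of at least 50% with the nuclear-stain viability signal not falling by more than 50%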;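 further: 0% = DMSO wells and 100% = triacsin C control wells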
Numbers without * were called inactive; ! = not active in a repeat.

How did CN1CCN(c2cc(-c3cc(O)c4ncccc4c3)ccn2)CC1 do in these assays?
SR-BI DiI-HDL act: 7; SR-BI DiI inh: -7; Vif inh: -7; SMARCA2 activ: 1; TAG inh: 77*

How did O=C(N[C@H](Cc1ccccc1)C(=O)O)[C@H]1O[C@@H](n2ccc(=O)[nH]c2=O)[C@H](O)[C@@H]1O do in these assays?
SMARCA2 activ: -3

What do the screens show for `Cc1cccc(NC(=O)NN(C(=O)c2ccccc2Cl)C(C)(C)C)c1`?
SMARCA2 activ: -1

How did COc1cc(-c2cc(NC=O)c3ncc(-c4ccccc4)n3c2)cc(OC)c1OC do in these assays?
Vif inh: -3; SMARCA2 activ: -1; TAG inh: 5

What do the screens show for `CN(C)CCN1CCN(C2CN(Cc3ccc(F)cc3)S(=O)(=O)C2)CC1` (stereo unspecified)?
SMARCA2 activ: 0

What do the screens show for `Nc1[nH]c(C(=O)c2ccccc2)c(-c2ccccc2[N+](=O)[O-])c1C(=O)NCCc1c[nH]c2ccccc12`?
SMARCA2 activ: -9

How did CN1C[C@H](C(=O)N[C@]2(C)O[C@@]3(O)[C@@H]4CCCN4C(=O)[C@H](Cc4ccccc4)N3C2=O)CC2c3cccc4[nH]cc(c34)C[C@H]21 (stereo partly specified) do in these assays?
SR-BI DiI-HDL act: 23; SR-BI DiI inh: -23; Vif inh: 1; SMARCA2 activ: 2; TAG inh: 12

How did CCc1c(C)nc2cc(-c3ccc(OC)c(OC)c3)nn2c1NCC1CC1 do in these assays?
SR-BI DiI-HDL act: -89; SR-BI DiI inh: 89*; Vif inh: -1; SMARCA2 activ: 2; TAG inh: 0

How did COCc1cc(N2CCNC[C@H]2C)ccc1N1CCS(=O)(=O)CC1 do in these assays?
SMARCA2 activ: 2

How did COc1cccc(N2CCN(C(=O)c3ccc(CS(=O)c4ccc(C)cc4)o3)CC2)c1 (stereo unspecified) do in these assays?
SR-BI DiI-HDL act: -15; SR-BI DiI inh: 15; Vif inh: 56*; SMARCA2 activ: -3

How did COC(=O)[C@]12C[C@H](CC(=O)NCc3ccccc3)C(=O)N(Cc3ccc4c(c3)OCO4)C1=C[C@H](COCc1ccccc1)O[C@@H]2C do in these assays?
SMARCA2 activ: -3

Results for COc1cc2c(cc1NC(=O)CN1C(=O)NC3(CCc4ccccc43)C1=O)oc1ccccc12 (stereo unspecified) ?
SR-BI DiI-HDL act: -27; SR-BI DiI inh: 27; Vif inh: 1; SMARCA2 activ: -2; TAG inh: 55*

How did COc1cccc(/C=N/NC(=O)c2nc(-c3ccccc3)cc(-c3ccccc3)n2)c1O do in these assays?
SR-BI DiI-HDL act: -106; SR-BI DiI inh: 106*; Vif inh: -1; SMARCA2 activ: -2; TAG inh: 34

How did COC(=O)[C@@H]1C[C@@]2(c3ccccc3)c3ccccc3N(S(=O)(=O)c3ccccc3)[C@H]2N1C(=O)CNC/C=C(\C)CCC=C(C)C do in these assays?
SMARCA2 activ: -6

How did C=CCN1C(=O)/C(=C/c2ccsc2)SC1=S do in these assays?
SR-BI DiI-HDL act: 15; SR-BI DiI inh: -15; Vif inh: -2; SMARCA2 activ: -3; TAG inh: -11

Results for O=C(Cc1c[nH]c2ccccc12)Nc1ccc(Nc2ccncc2)cc1 ?
SMARCA2 activ: 3

How did O=C(CCCN1C(=O)c2cccnc2C1=O)Nc1ccc(Br)cc1 do in these assays?
SR-BI DiI-HDL act: 7; SR-BI DiI inh: -7; Vif inh: 59*; SMARCA2 activ: -4; TAG inh: 10

Results for N#C/C(=C\Nc1ccccc1O)c1nc2ccccc2o1 ?
SR-BI DiI-HDL act: -113; SR-BI DiI inh: 113*; Vif inh: -13; SMARCA2 activ: -1

Results for Cc1cn(-c2cc(C(=O)Nc3ccc(C)c(NC(=O)C(=O)c4c[nH]c5ccccc45)c3)cc(C(F)(F)F)c2)cn1 ?
SR-BI DiI-HDL act: -68; SR-BI DiI inh: 68; Vif inh: -6; SMARCA2 activ: -3; TAG inh: 124*!

Results for C/C(=N\Nc1cc(-c2ccccc2)nc(-c2ccccc2)n1)c1ccc(O)c(C)c1 ?
SR-BI DiI-HDL act: -94; SR-BI DiI inh: 94*; Vif inh: 2; SMARCA2 activ: -2

How did COCCn1c(C)cc(/C=N/NC(=O)c2cc3ccccc3cc2O)c1C do in these assays?
SR-BI DiI-HDL act: -95; SR-BI DiI inh: 95*; Vif inh: -4; TAG inh: -6

Results for COc1ccc2nc(-c3ccc(CN4CCC(c5nc6ccccc6[nH]5)CC4)cc3)c(-c3ccccc3)nc2c1 ?
SMARCA2 activ: 8

How did CCOC(=O)C1CSCCS(=O)(=O)N1Cc1cccc(Cl)c1 (stereo unspecified) do in these assays?
SMARCA2 activ: 0

Results for CC(C(=O)N1CCc2ccccc2C1)N(c1ccccc1)S(C)(=O)=O (stereo unspecified) ?
SR-BI DiI-HDL act: 27; SR-BI DiI inh: -27; Vif inh: 28; SMARCA2 activ: -3

What do the screens show for `Cc1ccc(C(=O)Nc2cccc(S(=O)(=O)N3CCOCC3)c2)cc1[N+](=O)[O-]`?
SR-BI DiI-HDL act: -77; SR-BI DiI inh: 77*; Vif inh: -3; SMARCA2 activ: -2; TAG inh: -7

Results for COc1ccc(N2CCN(C(=O)Cc3csc(NC(=O)Nc4ccccc4OC)n3)CC2)cc1 ?
SR-BI DiI-HDL act: -80; SR-BI DiI inh: 80*; Vif inh: -2; SMARCA2 activ: -3; TAG inh: 1

How did COc1ccc(OC)c(-c2csc(NC(=O)C3CSC4(C)CCC(=O)N34)n2)c1 (stereo unspecified) do in these assays?
SR-BI DiI-HDL act: -82; SR-BI DiI inh: 82*; Vif inh: -2; SMARCA2 activ: -2; TAG inh: 1

How did Cc1noc(C)c1COc1ccc(C(=O)Nc2nnc(CC(C)C)s2)cc1 do in these assays?
SR-BI DiI-HDL act: -82; SR-BI DiI inh: 82*; Vif inh: -2; SMARCA2 activ: -3; TAG inh: 11

Results for O=C(/C=C/c1ccccc1)NCCOc1ccccc1 ?
SR-BI DiI-HDL act: 17; SR-BI DiI inh: -17; Vif inh: 6; SMARCA2 activ: 7.8*

What do the screens show for `Cc1cc(C)cc(OCc2nnc(SCC(=O)N3CCN(c4ccccc4)CC3)o2)c1`?
SR-BI DiI-HDL act: -79; SR-BI DiI inh: 79*; Vif inh: -6; SMARCA2 activ: -1; TAG inh: -1

What do the screens show for `Cc1ncc(CO)c(/C=N/NC(=O)c2cc(Br)ccc2O)c1O`?
SR-BI DiI-HDL act: -116; SR-BI DiI inh: 116*; Vif inh: 8; SMARCA2 activ: -3; TAG inh: -11

What do the screens show for `CCOC(=O)C1(Cc2ccccc2)CCN(Cc2ccc(C)cc2)CC1`?
SMARCA2 activ: -5

How did CCOc1ccccc1-c1nc(-c2ccncc2)no1 do in these assays?
SR-BI DiI-HDL act: -48; SR-BI DiI inh: 48; Vif inh: 4; SMARCA2 activ: 0; TAG inh: 31

Results for Cc1c(C(c2ccc(O)cc2)c2c(C)n(C)n(-c3ccccc3)c2=O)c(=O)n(-c2ccccc2)n1C ?
SR-BI DiI-HDL act: 8; SR-BI DiI inh: -8; Vif inh: -2; SMARCA2 activ: 2

What do the screens show for `COc1cccc(-c2nc(NC(C)C)c3ccccc3n2)c1O`?
SR-BI DiI-HDL act: -59; SR-BI DiI inh: 59; Vif inh: -11; SMARCA2 activ: -1

Compound activity from PubChem.
